Reference: ChEMBL document CHEMBL4673298, “Exploration of Structure-Activity Relationship of Aromatic Aldehydes Bearing Pyridinylmethoxy-Methyl Esters as Novel Antisickling Agents” (J Med Chem, 2020)
Calls of active or inactive are those of the source. No cut-off for these calls is given here.

How the values were obtained:
[1] = system: Red blood cell; test: Binding affinity to Hemoglobin in sickle cell RBCs from blood isolated from patient with homozygous SS assessed as increase in hemoglobin modification under hypoxic conditions incubated for 2 hrs […]; type: tissue-based; conditions: Homo sapiens
Outline: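 SS blood, hematocrit 20%, incubated under air with compound (0.5, 1, 2 mM) at 37 °C for 1 h, then hypoxic (2.5% O2/97.5% N2) at 37 °C for 2 h. Cells are washed and hemolyzed. Lysate is run on weak cation-exchange HPLC to quantify Hb adduct (modified Hb). Three biological replicates, mean ± SD.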

[2] = system: Red blood cell; test: Binding affinity to Hemoglobin in sickle cell RBCs from blood isolated from patient with homozygous SS assessed as increase in Hb affinity for oxygen under hypoxic conditions incubated for 2 hrs by oxygen equilibrium curve study; type: tissue-based; conditions: Homo sapiens
Outline: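 SS blood, hematocrit 20%, incubated under air with compound (0.5, 1, 2 mM) at 37 °C for 1 h, then hypoxic (2.5% O2/97.5% N2) at 37 °C for 2 h. Cells are washed in PBS and hemolyzed hypotonically. Lysate in 0.1 M potassium phosphate pH 7.0 is run by Hemox analysis for P50. ΔP50 is given as percent of DMSO control. Three biological replicates, mean ± SD.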

[3] = Inhibition of sickling in sickle cell RBCs from blood isolated from patient with homozygous SS at 2 mM under hypoxic conditions incubated for 2 hrs; type: functional; conditions: Homo sapiens, Erythrocyte
Outline: (§1)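 SS blood, hematocrit 20%, preincubated under air with compound (0.5, 1, 2 mM) for 1 h at 37 °C, then 2 h hypoxia (2.5% O2/97.5% N2) at 37 °C. Aliquots are fixed in 2% glutaraldehyde without air exposure. Cell morphology is scored from bright-field images at 40×. Three biological replicates, mean ± SD.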

[4] = system: Erythrocyte; test: Inhibition of sickling in sickle cell RBCs from blood isolated from patient with homozygous SS under hypoxic conditions incubated for 2 hrs; type: functional, tissue-based; conditions: Homo sapiens; outline: as §1
[5] = species: Homo sapiens; test: Binding affinity to Hemoglobin in normal human whole blood assessed as increase in Hb affinity for oxygen at 2 mM incubated for 24 hrs by oxygen equilibrium curve study; type: tissue-based
Outline: (§2)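 Normal human whole blood, hematocrit 30%, incubated with or without compound in DMSO (0.5, 1.0 or 2.0 mM; 2 mM for the time course) at 37 °C. The blood is tonometered about 7 min at 37 °C against gas with 0.804, 2.935 and 5.528% O2 (6, 20, 40 mmHg). sO2 and pO2 are read on a blood gas analyzer. ΔP50% is taken relative to no compound. Time course sampled at 1, 2, 4, 8, 12, 24 h.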

[6] = species: Homo sapiens; test: Binding affinity to Hemoglobin in normal human whole blood assessed as increase in Hb affinity for oxygen at 2 mM incubated for 1 to 24 hrs by oxygen equilibrium curve study; type: tissue-based; conditions: time 1-24 hrs; outline: as §2

In the case of `COC(=O)c1ccnc(COc2ccc(OC)cc2C=O)c1`, the Activity [1] was “Dose-dependent effect”, the Activity [2] was “Dose-dependent effect” and the inhibition at 2000 µM [3] was > 90%. For the same compound, the inhibition [4] was “Dose-dependent effect” and the Activity [5] was “Active”.
In the case of `COc1cc(C=O)ccc1O`, the Activity [6] was 21%.
